What was measured:
Type in all cases: functional
[1] = test system: Phytophthora infestans; experiment: Antifungal activity against Phytophthora infestans assessed as inhibition of late tomato blight disease on tomato cultivar Rutgers plants at 100 ppm measured 96 hr post fungal inoculation relative to untreated control
How it was run: (§1)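 Whole-plant protectant test: pure compounds in acetone, serially diluted in acetone to 6.25, 25 or 100 ppm and applied to plants.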

[2] = test system: Parastagonospora nodorum; experiment: Antifungal activity against Phaeosphaeria nodorum assessed as inhibition of glume blotch disease on wheat cultivar Yuma plants at 6.25 ppm measured 24 hr post fungal inoculation relative to untreated control; how it was run: as §1
[3] = test system: Parastagonospora nodorum; experiment: Antifungal activity against Phaeosphaeria nodorum assessed as inhibition of glume blotch disease on wheat cultivar Yuma plants at 25 ppm measured 24 hr post fungal inoculation relative to untreated control; how it was run: as §1
[4] = test system: Parastagonospora nodorum; experiment: Antifungal activity against Phaeosphaeria nodorum assessed as inhibition of glume blotch disease on wheat cultivar Yuma plants at 100 ppm measured 24 hr post fungal inoculation relative to untreated control; how it was run: as §1
[5] = test system: Puccinia graminis f. tritici; experiment: Antifungal activity against Puccinia graminis f. tritici assessed as inhibition of wheat stem rust disease on wheat cultivar Yuma at 6.25 ppm measured 96 hr post fungal inoculation relative to untreated control; how it was run: as §1
[6] = test system: Puccinia graminis f. tritici; experiment: Antifungal activity against Puccinia graminis f. tritici assessed as inhibition of wheat stem rust disease on wheat cultivar Yuma at 6.25 ppm measured 24 hr post fungal inoculation relative to untreated control; how it was run: as §1
[7] = test system: Zymoseptoria tritici; experiment: Antifungal activity against Zymoseptoria tritici assessed as inhibition of wheat leaf spot disease on wheat cultivar Yuma at 6.25 ppm measured 24 hr post fungal inoculation relative to untreated control; how it was run: as §1
[8] = test system: Zymoseptoria tritici; experiment: Antifungal activity against Zymoseptoria tritici assessed as inhibition of wheat leaf spot disease on wheat cultivar Yuma at 25 ppm measured 24 hr post fungal inoculation relative to untreated control; how it was run: as §1
[9] = test system: Zymoseptoria tritici; experiment: Antifungal activity against Zymoseptoria tritici assessed as inhibition of wheat leaf spot disease on wheat cultivar Yuma at 100 ppm measured 24 hr post fungal inoculation relative to untreated control; how it was run: as §1
[10] = test system: Puccinia graminis f. tritici; experiment: Antifungal activity against Puccinia graminis f. tritici assessed as inhibition of wheat stem rust disease on wheat cultivar Yuma at 25 ppm measured 96 hr post fungal inoculation relative to untreated control; how it was run: as §1
[11] = test system: Puccinia graminis f. tritici; experiment: Antifungal activity against Puccinia graminis f. tritici assessed as inhibition of wheat stem rust disease on wheat cultivar Yuma at 100 ppm measured 96 hr post fungal inoculation relative to untreated control; how it was run: as §1
[12] = test system: Puccinia graminis f. tritici; experiment: Antifungal activity against Puccinia graminis f. tritici assessed as inhibition of wheat stem rust disease on wheat cultivar Yuma at 25 ppm measured 24 hr post fungal inoculation relative to untreated control; how it was run: as §1
[13] = test system: Puccinia graminis f. tritici; experiment: Antifungal activity against Puccinia graminis f. tritici assessed as inhibition of wheat stem rust disease on wheat cultivar Yuma at 100 ppm measured 24 hr post fungal inoculation relative to untreated control; how it was run: as §1
[14] = test system: Plasmopara viticola; experiment: Antifungal activity against Plasmopara viticola assessed as inhibition of grape downy mildew disease on vines cultivar Carignane plants at 6.25 ppm measured 96 hr post fungal inoculation relative to untreated control; how it was run: as §1
[15] = test system: Plasmopara viticola; experiment: Antifungal activity against Plasmopara viticola assessed as inhibition of grape downy mildew disease on vines cultivar Carignane plants at 6.25 ppm measured 24 hr post fungal inoculation relative to untreated control; how it was run: as §1
[16] = test system: Plasmopara viticola; experiment: Antifungal activity against Plasmopara viticola assessed as inhibition of grape downy mildew disease on vines cultivar Carignane plants at 25 ppm measured 96 hr post fungal inoculation relative to untreated control; how it was run: as §1
[17] = test system: Plasmopara viticola; experiment: Antifungal activity against Plasmopara viticola assessed as inhibition of grape downy mildew disease on vines cultivar Carignane plants at 25 ppm measured 24 hr post fungal inoculation relative to untreated control; how it was run: as §1
[18] = test system: Plasmopara viticola; experiment: Antifungal activity against Plasmopara viticola assessed as inhibition of grape downy mildew disease on vines cultivar Carignane plants at 100 ppm measured 96 hr post fungal inoculation relative to untreated control; how it was run: as §1
[19] = test system: Plasmopara viticola; experiment: Antifungal activity against Plasmopara viticola assessed as inhibition of grape downy mildew disease on vines cultivar Carignane plants at 100 ppm measured 24 hr post fungal inoculation relative to untreated control; how it was run: as §1
[20] = test system: Phytophthora infestans; experiment: Antifungal activity against Phytophthora infestans assessed as inhibition of late tomato blight disease on tomato cultivar Rutgers plants at 6.25 ppm measured 24 hr post fungal inoculation relative to untreated control; how it was run: as §1
[21] = test system: Phytophthora infestans; experiment: Antifungal activity against Phytophthora infestans assessed as inhibition of late tomato blight disease on tomato cultivar Rutgers plants at 6.25 ppm measured 96 hr post fungal inoculation relative to untreated control; how it was run: as §1
[22] = test system: Phytophthora infestans; experiment: Antifungal activity against Phytophthora infestans assessed as inhibition of late tomato blight disease on tomato cultivar Rutgers plants at 25 ppm measured 96 hr post fungal inoculation relative to untreated control; how it was run: as §1
[23] = test system: Phytophthora infestans; experiment: Antifungal activity against Phytophthora infestans assessed as inhibition of late tomato blight disease on tomato cultivar Rutgers plants at 25 ppm measured 24 hr post fungal inoculation relative to untreated control; how it was run: as §1
[24] = test system: Phytophthora infestans; experiment: Antifungal activity against Phytophthora infestans assessed as inhibition of late tomato blight disease on tomato cultivar Rutgers plants at 100 ppm measured 24 hr post fungal inoculation relative to untreated control; how it was run: as §1
[25] = test system: Parastagonospora nodorum; experiment: Antifungal activity against Phaeosphaeria nodorum assessed as inhibition of glume blotch disease on wheat cultivar Yuma plants at 25 ppm measured 96 hr post fungal inoculation relative to untreated control; how it was run: as §1
[26] = test system: Parastagonospora nodorum; experiment: Antifungal activity against Phaeosphaeria nodorum assessed as inhibition of glume blotch disease on wheat cultivar Yuma plants at 100 ppm measured 96 hr post fungal inoculation relative to untreated control; how it was run: as §1

Compound	inhibition at 6.25 ppm [2] [%]	inhibition at 25 ppm [3] [%]	inhibition at 100 ppm [4] [%]	inhibition at 6.25 ppm [6] [%]	inhibition at 6.25 ppm [7] [%]	inhibition at 25 ppm [8] [%]	inhibition at 100 ppm [9] [%]	inhibition at 25 ppm [12] [%]	inhibition at 100 ppm [13] [%]	inhibition at 6.25 ppm [15] [%]	inhibition at 25 ppm [17] [%]	inhibition at 100 ppm [19] [%]	inhibition at 6.25 ppm [20] [%]	inhibition at 25 ppm [23] [%]	inhibition at 100 ppm [24] [%]	other results
C=C1[C@@H](C)C[C@@H](OC(=O)/C=C/c2ccccc2)[C@]2(C)[C@@H]3C(=CC[C@@H]12)[C@@H](OC)O[C@H]3OC	0	0	20	4	0	0	0	4	71	7	61	74	47	78	99	inhibition at 100 ppm [1]: 14%; inhibition at 6.25 ppm [5]: 0%; inhibition at 25 ppm [10]: 0%; inhibition at 100 ppm [11]: 19%; inhibition at 6.25 ppm [14]: 0%; inhibition at 25 ppm [16]: 23%; inhibition at 100 ppm [18]: 57%; inhibition at 6.25 ppm [21]: 0%; inhibition at 25 ppm [22]: 6%
C=C1[C@@H]2[C@@H](O)C=C3[C@@H](OC)O[C@@H](OC)[C@@H]3[C@@]2(C)[C@H](O)C[C@@H]1C	–	–	0	–	–	–	11	–	0	–	–	0	–	–	0	–
C=C1[C@@H]2[C@@H](OC)C=C3[C@@H](OC)O[C@@H](OC)[C@@H]3[C@@]2(C)[C@H](O)C[C@@H]1C	–	–	0	–	–	–	0	–	0	–	–	0	–	–	0	–
C=C1[C@@H](C)C[C@@H](OC(=O)/C=C/c2ccccc2)[C@]2(C)[C@@H](C=O)C(C=O)=CC[C@@H]12 [Paxidal]	–	0	17	–	–	0	7	0	0	–	23	51	–	57	69	inhibition at 100 ppm [1]: 9%; inhibition at 25 ppm [25]: 0%; inhibition at 100 ppm [26]: 18%; inhibition at 25 ppm [16]: 0%; inhibition at 100 ppm [18]: 0%; inhibition at 25 ppm [22]: 18%
C=C1[C@@H](C)C[C@@H](O)[C@]2(C)[C@@H](C=O)C(C=O)=CC[C@@H]12	0	0	60	0	0	0	0	0	0	7	4	24	19	36	28	–
C=C1[C@@H](C)C[C@@H](OC)[C@]2(C)[C@@H](C=O)C(C=O)=CC[C@@H]12	20	20	20	0	0	0	0	0	21	9	33	70	3	67	98	–
C=C1[C@@H]2C(=O)C=C3[C@@H](OC)O[C@@H](OC)[C@@H]3[C@@]2(C)[C@H](OC(=O)/C=C/c2ccccc2)C[C@@H]1C	–	–	0	–	–	–	0	–	0	–	–	0	–	–	0	–
C=C1[C@@H]2[C@@H](O)C=C(C=O)[C@H](C=O)[C@@]2(C)[C@H](OC(=O)/C=C/c2ccccc2)C[C@@H]1C	33	73	96	4	0	0	0	15	85	2	19	89	74	91	100	–
C=C1[C@@H]2[C@H](O)C=C(C=O)[C@H](C=O)[C@@]2(C)[C@H](OC(=O)/C=C/c2ccccc2)C[C@@H]1C	0	0	73	0	0	0	0	8	77	0	28	76	72	82	100	inhibition at 100 ppm [1]: 3%; inhibition at 6.25 ppm [5]: 0%; inhibition at 25 ppm [10]: 4%; inhibition at 100 ppm [11]: 61%; inhibition at 6.25 ppm [14]: 0%; inhibition at 25 ppm [16]: 0%; inhibition at 100 ppm [18]: 86%; inhibition at 6.25 ppm [21]: 0%; inhibition at 25 ppm [22]: 7%
C=C1[C@@H](C)C[C@@H](OC(=O)/C=C/c2ccccc2)[C@@]2(C)[C@H]1CC=C(CO)[C@@H]2CO	0	0	0	0	0	0	0	0	0	4	22	70	-6	8	58	–
C=C1[C@@H]2[C@@H](O)C=C3[C@@H](OC)O[C@@H](OC)[C@@H]3[C@@]2(C)[C@H](OC(=O)CCc2ccccc2)C[C@@H]1C	0	0	0	42	0	17	90	9	9	0	0	0	0	0	0	–
C=C1[C@@H]2[C@@H](O)C=C3[C@@H](OC)O[C@@H](OC)[C@@H]3[C@@]2(C)[C@H](OC(=O)/C=C/c2ccccc2)C[C@@H]1C	0	0	0	0	43	33	78	4	7	0	0	0	0	0	0	–

Reference: ChEMBL document CHEMBL3046621, “Fungicidal sesquiterpene dialdehyde cinnamates from Pseudowintera axillaris” (2006)
